Compound activity as filed in PubChem BioAssay.
NOD2-RIPK2 inh = NOD2-RIPK2 protein interaction inhibition; CHO BLA complementation NOD2-RIPK2, CCF4 ratio; inhibition, % at 4.98 µM; 360,000 compounds, 0.38% hits; in the data active means inhibition above about 21%
TLR9-MyD88 block = inhibitors of human TLR9-MyD88 binding; 340,000 compounds, 0.21% hits; Q9NR96+Q99836; AID 504734; inhibition, % at 4.98 µM; CHO BLA complementation TLR9-MyD88, CCF4 FRET ratio;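 active means inhibition above the mean over all tested compounds plus 3 SD, cut at about 21% in these data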
TLR4 MyD88 comp = blocks binding of human TLR4 to MyD88. AID 861. inhibition, % at 8.4 µM. HeLa CL3-4 TLR4/MyD88 BLA complementation, FRET ratio. 200,000 compounds, 0.18% hits. O00206+Q99836; in the data active means inhibition above about 25%
Lipid droplet = hepatic lipid droplet formation modulation. 240,000 compounds, 0.4% hits. inhibition, % at 6.5 µM. AML12 mouse hepatocytes, oleate lipid droplets, BODIPY imaging. AID 1656;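 active means lipid droplet intensity inhibited by at least 50%, with more than 500 cells counted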
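Material – mouse AML12 hepatocyte cell line, fixed after treatment · Compound dosing – one dose, 6.5 µM compound · Times – compound with oleate, overnight · Measured by – Image-based BODIPY and DAPI two-channel analysis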
SR-BI uptake up = SR-BI HDL lipid transfer activation | CHO ldlA[mSR-BI] cells, DiI-HDL uptake fluorescence, 3 h; 100 = double the neutral-control signal | activation, % at 12.5 µM | 320,000 compounds, 0.096% hits | AID 504775;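 active means mean replicate activation of at least 60% and every replicate at or above 60%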
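System: CHO ldlA[mSR-BI] cells / Medium: HEPES-buffered (25 mM, pH 7.4) F12 plus 0.5% BSA / Probe or stimulus: labelled HDL, 10 µg/mL / Doses: single compound concentration, delivered by pin transfer / Schedule: 3 h, 37 °C / Measured by: DiI fluorescence, bottom read / Measure: cell-associated DiI fluorescence as measure of HDL uptake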
SR-BI DiI inh = mouse SR-BI HDL lipid transfer inhibition; Q61009; ldlA[mSR-BI] CHO cells, DiI-HDL uptake fluorescence, 3 h; inhibition, % at 12.5 µM; 320,000 compounds, 0.96% hits; AID 488896;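 active means mean replicate inhibition of at least 70% and a set share of replicates each scoring 70 or more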
Hits are given with their value; . = inactive; ? = inconclusive; / = no result shown. Rows were chosen to be rich in hits. Some 1.6% of all compounds tested hit in one or more screens of this group.

SMILES | NOD2-RIPK2 inh | TLR9-MyD88 block | TLR4 MyD88 comp | Lipid droplet | SR-BI uptake up | SR-BI DiI inh
CN(Cc1nccs1)C(=O)C1CCC(=O)N(Cc2ccccc2F)C1 (stereo unspecified) | . | . | / | . | . | .
O=C(NNC(=O)c1cc2ccccc2o1)c1ccc(Cl)cc1 | . | . | / | . | 510 | .
CCOC(=O)c1sc(NC(=O)CSc2nc3c(cc2C#N)CCCCCC3)c(C#N)c1C | . | . | . | / | . | 74.5
CCN(CC)c1ccc(C(=O)NNC(=O)CCl)cc1 | . | . | . | . | / | /
Cc1nc(C)c(-c2csc(Nc3cccc(O)c3)n2)s1 | . | . | . | . | . | .
O=C(CN1CCN(S(=O)(=O)c2cccs2)CC1)NCC1CCCCC1 | . | . | / | / | . | .
Cc1cn2c(=O)c(C(=O)N3CCN(c4ccccc4Cl)CC3)cnc2s1 | . | . | / | / | . | .
C[C@H](CO)N1C[C@H](C)[C@@H](CN(C)C(=O)Nc2ccc(C(F)(F)F)cc2)Oc2ccc(NC(=O)Nc3ccc(C(F)(F)F)cc3)cc2C1=O | . | . | / | / | . | .
COc1ccc(N2C(=O)/C(=C/c3ccc([N+](=O)[O-])cc3)C=C2c2ccccc2)cc1 | . | . | . | / | . | 96
O=C(Nc1ccc(-c2csc(Nc3ccccc3)n2)cc1)c1ccccc1 | . | . | / | / | . | 86
CC1CN(C2CCN(S(=O)(=O)c3ccc(F)cc3)CC2)CC(C)O1 (stereo unspecified) | . | . | . | . | . | .
COc1ccc(-c2sc3ccccc3c2/C=C/c2ccc(OC)c(OC)c2)cc1 | . | . | / | / | . | 81.5
CCn1c(COc2ccccc2C)nnc1SCC(=O)CC(=O)Nc1ccccc1 | . | . | . | / | . | .
CN(C)c1ccc(C2N3CC4(C)CN2CC(C)(C3)C4O)cc1 (stereo unspecified) | . | . | . | / | . | .
O=C(N/N=C/c1cc([N+](=O)[O-])ccc1O)c1cccc(N2CCCC2=O)c1 | . | . | / | . | . | 117
CNc1nc(N/N=C/c2cc3c(cc2[N+](=O)[O-])OCO3)nc(Nc2ccccc2)n1 | . | . | . | . | . | 87.4
COC(=O)c1[nH]c2c(c1C)C(=O)CC(c1cc(OC)ccc1OC)C2 (stereo unspecified) | . | . | . | . | . | .
CSCCOC(=O)c1[nH]c2c(c1C)C(=O)CC(c1ccco1)C2 (stereo unspecified) | . | . | . | ? | . | .
COc1cc(NC(=O)c2ccccc2F)ccc1NC(=O)c1ccccc1Cl | . | . | . | . | . | 93.3
Cc1ccc2[nH]c(C(=O)N/N=C/c3ccccc3C(=O)O)c(-c3ccccc3)c2c1 | . | . | / | . | . | .
COc1ccc(C(=O)NNc2ccccc2)cc1 | . | . | . | . | . | .
COc1ccc(NC(=O)c2cc(-c3ccc(C)o3)nc3ccccc23)c(OC)c1 | . | / | / | / | / | /
CCOC(=O)c1sc2nc(C)nc(NCc3cccnc3)c2c1C | . | . | . | . | . | .
CCN(CC)CC(O)Cn1c2ccccc2c2ccccc21 (stereo unspecified) | . | . | . | . | / | /
COc1cc(-c2ccc3sc(-c4ccsc4)c(C#CCO)c3c2)cc(OC)c1OC | . | . | / | / | . | .
SMILES | NOD2-RIPK2 inh | TLR9-MyD88 block | TLR4 MyD88 comp | Lipid droplet | SR-BI uptake up | SR-BI DiI inh
CC(OC(=O)c1ccc(NS(=O)(=O)c2ccc3[nH]c(=O)[nH]c3c2)cc1)C(N)=O (stereo unspecified) | . | . | / | . | / | /
c1ccc(CSC2=NNC(c3ccccn3)S2)cc1 (stereo unspecified) | . | . | / | . | / | /
COc1ccc2c(c1)OC[C@H]1[C@H]2N2C(=O)c3cc(OC)ccc3NC(=O)[C@@]2(C)[C@H]1c1ccccc1 | . | . | / | / | . | 73
CNc1nc(N/N=C/c2cc([N+](=O)[O-])ccc2F)nc(Nc2ccccc2)n1 | . | . | / | / | . | 75.0
COc1ccc(NC(=O)c2cc3ccccc3cc2OC)cc1OC | . | . | / | . | . | 70
O=C(N/N=C/C=C/c1ccccc1)c1cnccn1 | . | . | . | . | 240 | .
CCN(CC)c1ccc(/C=C2\CCC(/C=N/NC(=O)c3ccc(=O)n(C)c3)=C2N2CCOCC2)cc1 | . | . | . | . | . | 100
Cc1ccc(-c2nnn3c2nc(Cl)c2ccccc23)cc1 | . | . | . | . | / | /
CC(C)CNC(=O)COc1cccc(C(=O)NCc2ccccc2)c1 | . | . | . | . | . | .
